Experimental data from publication PMC4832564 (Amyloid : the international journal of experimental and …, 2015).
Like-named read-outs stand apart in the source and are kept apart here. Each block holds one molecule with its values, some of them ahead of it. Where no end group is shown, it is not given here.

Key:
[1] = system: systemic AA amyloid; format: in vivo, mouse; conditions: mice with systemic visceral AA amyloidosis, 2 h post-injection iv; triplicate
[2] = mouse, in vivo, iv
[3] = system: synthetic rVλ6Wil fibrils; format: binding, human; conditions: for % bound relative to no inhibitor: 50 μg rVλ6Wil fibrils, mean of duplicate experiments
In short: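 ¹²⁵I-p5 or ¹²⁵I-RAGE VC1 (chloramine T iodination) pre-incubated 30 min RT with AGE-BSA, BSA, enoxaparin or E. coli-expressed human S100B (100, 4 or 1 μM). 50 μg fibrils from E. coli-made rVλ6Wil then added in PBS/0.05% tween 20 (S100B: TBS with 1 mM CaCl₂) and rotated 1 h RT. Spun twice at 16 000 × g, 10 min each. Pellet and supernatant gamma-counted; % bound relative to no inhibitor; mean of duplicate experiments.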

[4] = system: heparin and synthetic amyloid fibrils; conditions: cited from earlier work
[5] = target: Synthetic amyloid fibrils of the recombinant λ6 variable domain from patient Wil (rVλ6Wil) (human); experiment: co-sedimentation
[6] = target: Synthetic amyloid fibrils of human islet amyloid polypeptide (IAPP) (human) (UniProt P10997); experiment: co-sedimentation
[7] = target: Synthetic amyloid fibrils of the recombinant λ6 variable domain from patient Wil (rVλ6Wil) (human); experiment: co-sedimentation; remark: listed apart in the source
[8] = target: Synthetic amyloid fibrils of Aβ(1–40); experiment: co-sedimentation

Chain of Synthetic amyloid fibrils of human islet amyloid polypeptide (IAPP) (human) (P10997 34-70): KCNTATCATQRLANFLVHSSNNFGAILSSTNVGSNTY

decrease in binding to fibrils on addition of BSA ([3]; 125I-labelled, BSA added (100 μM in Table 1)): ~ 30%
decrease in binding with the synthetic amyloid fibrils ([3]; 125I-labelled, Enoxaparin 100 μM): 13%
decrease in binding to fibrils on addition of S100B ([3]; 125I-labelled, human recombinant S100B, in the presence of 1 mM CaCl2): 20%
reduction of reactivity with rVλ6Wil fibrils ([3]; 125I-labelled, pre-incubation with AGE-BSA at 100 μM): ~ 90%
Molecule: CGGYSKAQKAQAKQAKQAQKAQKAQAKQAKQ [p5]

% bound relative to no inhibitor (no inhibitor, PBS) [5]: 100%
% bound relative to no inhibitor (no inhibitor, TBS with 1 mM CaCl2) [5]: 102%
% bound relative to no inhibitor, with 4 μM enoxaparin [5]: 102%
% bound relative to no inhibitor, with 100 μM enoxaparin [5]: 94%
% reduction of ^125I-p5R binding to IAPP fibrils [6]: 70%
% reduction of ^125I-p5 binding to IAPP fibrils [6]: 90%
Molecule: Recombinant human RAGE VC1 (soluble recombinant variable and constant-1 domains of RAGE) (domain or fragment)

% bound to the fibril pellet [7]: > 50%
% bound to the fibril pellet [8]: > 50%
Molecule: GGGYSRAQRAQARQARQAQRAQRAQARQARQ (also: radioiodinated (125I, chloramine T)) [Peptide p5R]

Further lines, the molecule ahead of its results:

Molecule: 99mTc-p5: peptide p5 radiolabeled with 99mTc (CGGYSKAQKAQAKQAKQAQKAQKAQAKQAKQ; also: 99mTc radiolabel)
distribution of radiotracer by SPECT/CT in AA mice [1]: coincident retention of both radiotracers in the amyloid-laden liver and spleen
T:M ratio, Heart [2]: 2.75
T:M ratio, L. Kidney [2]: 659.97
T:M ratio, Liver [2]: 12.44
T:M ratio, Low. Intestine [2]: 14.55
T:M ratio, Muscle [2]: 1.00
T:M ratio, Pancreas [2]: 3.92
T:M ratio, R. Kidney [2]: 711.82
T:M ratio, Spleen [2]: 4.65
T:M ratio, Stomach [2]: 9.62
T:M ratio, Up. Intestine [2]: 8.88

Molecule: 125I-p5: peptide p5 radioiodinated with 125I (CGGYSKAQKAQAKQAKQAQKAQKAQAKQAKQ; also: 125I radiolabel)
% bound relative to no inhibitor ([3]; PBS): 100.0%
% bound relative to no inhibitor ([3]; TBS with 1 mM CaCl2): 76.5%

Molecule: GGGYSRAQRAQARQARQAQRAQRAQARQARQ [p5R]
affinity relative to p5 [4]: higher affinity for both heparin and synthetic amyloid fibrils

Molecule: CGGYSKAQKAQAKQAKQAQKAQKAQAKQAKQ (not fully specified; also: 99mTc-labeled in imaging studies) [Peptide p5]
% bound relative to no inhibitor (no inhibitor, PBS) [7]: 100%
% bound relative to no inhibitor (no inhibitor, TBS with 1 mM CaCl2) [7]: 76.5%
% bound relative to no inhibitor, with 4 μM enoxaparin [7]: 97.6%
% bound relative to no inhibitor, with 100 μM enoxaparin [7]: 87.4%
% bound to the fibril pellet [7]: > 50%
% bound to the fibril pellet [8]: > 50%
